# Compound activity from PubChem BioAssay.
# CYP2C9 activ: CYP2C9 (human) activation; recombinant CYP2C9, luciferin-H conversion, luminescence; stronger effect = higher value; factor 1 = untreated enzyme, 0 = blocked; activation factor at 5 µM; AID 1024; 1.4% of 96,000 active;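 active = activation factor of 2 or more for CYP2C9 at a 5 µM dose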;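 note: 0 = sulfaphenazole-blocked wells and 1 = vehicle-only wells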
# Cav32 inh: blocks human Cav3.2 T-type calcium channel. B-score at 10 µM. Cav3.2-expressing cells, Fluo-4 calcium fluorescence FDSS; stronger effect = lower value. AID 449739. O95180. 4% of 100,000 active;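 active = single-dose well whose peak fluorescence ratio is a statistical outlier from its plate by either plate-standardised score or position-corrected B-score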
# Target sequence (O95180 whole entry, looked up): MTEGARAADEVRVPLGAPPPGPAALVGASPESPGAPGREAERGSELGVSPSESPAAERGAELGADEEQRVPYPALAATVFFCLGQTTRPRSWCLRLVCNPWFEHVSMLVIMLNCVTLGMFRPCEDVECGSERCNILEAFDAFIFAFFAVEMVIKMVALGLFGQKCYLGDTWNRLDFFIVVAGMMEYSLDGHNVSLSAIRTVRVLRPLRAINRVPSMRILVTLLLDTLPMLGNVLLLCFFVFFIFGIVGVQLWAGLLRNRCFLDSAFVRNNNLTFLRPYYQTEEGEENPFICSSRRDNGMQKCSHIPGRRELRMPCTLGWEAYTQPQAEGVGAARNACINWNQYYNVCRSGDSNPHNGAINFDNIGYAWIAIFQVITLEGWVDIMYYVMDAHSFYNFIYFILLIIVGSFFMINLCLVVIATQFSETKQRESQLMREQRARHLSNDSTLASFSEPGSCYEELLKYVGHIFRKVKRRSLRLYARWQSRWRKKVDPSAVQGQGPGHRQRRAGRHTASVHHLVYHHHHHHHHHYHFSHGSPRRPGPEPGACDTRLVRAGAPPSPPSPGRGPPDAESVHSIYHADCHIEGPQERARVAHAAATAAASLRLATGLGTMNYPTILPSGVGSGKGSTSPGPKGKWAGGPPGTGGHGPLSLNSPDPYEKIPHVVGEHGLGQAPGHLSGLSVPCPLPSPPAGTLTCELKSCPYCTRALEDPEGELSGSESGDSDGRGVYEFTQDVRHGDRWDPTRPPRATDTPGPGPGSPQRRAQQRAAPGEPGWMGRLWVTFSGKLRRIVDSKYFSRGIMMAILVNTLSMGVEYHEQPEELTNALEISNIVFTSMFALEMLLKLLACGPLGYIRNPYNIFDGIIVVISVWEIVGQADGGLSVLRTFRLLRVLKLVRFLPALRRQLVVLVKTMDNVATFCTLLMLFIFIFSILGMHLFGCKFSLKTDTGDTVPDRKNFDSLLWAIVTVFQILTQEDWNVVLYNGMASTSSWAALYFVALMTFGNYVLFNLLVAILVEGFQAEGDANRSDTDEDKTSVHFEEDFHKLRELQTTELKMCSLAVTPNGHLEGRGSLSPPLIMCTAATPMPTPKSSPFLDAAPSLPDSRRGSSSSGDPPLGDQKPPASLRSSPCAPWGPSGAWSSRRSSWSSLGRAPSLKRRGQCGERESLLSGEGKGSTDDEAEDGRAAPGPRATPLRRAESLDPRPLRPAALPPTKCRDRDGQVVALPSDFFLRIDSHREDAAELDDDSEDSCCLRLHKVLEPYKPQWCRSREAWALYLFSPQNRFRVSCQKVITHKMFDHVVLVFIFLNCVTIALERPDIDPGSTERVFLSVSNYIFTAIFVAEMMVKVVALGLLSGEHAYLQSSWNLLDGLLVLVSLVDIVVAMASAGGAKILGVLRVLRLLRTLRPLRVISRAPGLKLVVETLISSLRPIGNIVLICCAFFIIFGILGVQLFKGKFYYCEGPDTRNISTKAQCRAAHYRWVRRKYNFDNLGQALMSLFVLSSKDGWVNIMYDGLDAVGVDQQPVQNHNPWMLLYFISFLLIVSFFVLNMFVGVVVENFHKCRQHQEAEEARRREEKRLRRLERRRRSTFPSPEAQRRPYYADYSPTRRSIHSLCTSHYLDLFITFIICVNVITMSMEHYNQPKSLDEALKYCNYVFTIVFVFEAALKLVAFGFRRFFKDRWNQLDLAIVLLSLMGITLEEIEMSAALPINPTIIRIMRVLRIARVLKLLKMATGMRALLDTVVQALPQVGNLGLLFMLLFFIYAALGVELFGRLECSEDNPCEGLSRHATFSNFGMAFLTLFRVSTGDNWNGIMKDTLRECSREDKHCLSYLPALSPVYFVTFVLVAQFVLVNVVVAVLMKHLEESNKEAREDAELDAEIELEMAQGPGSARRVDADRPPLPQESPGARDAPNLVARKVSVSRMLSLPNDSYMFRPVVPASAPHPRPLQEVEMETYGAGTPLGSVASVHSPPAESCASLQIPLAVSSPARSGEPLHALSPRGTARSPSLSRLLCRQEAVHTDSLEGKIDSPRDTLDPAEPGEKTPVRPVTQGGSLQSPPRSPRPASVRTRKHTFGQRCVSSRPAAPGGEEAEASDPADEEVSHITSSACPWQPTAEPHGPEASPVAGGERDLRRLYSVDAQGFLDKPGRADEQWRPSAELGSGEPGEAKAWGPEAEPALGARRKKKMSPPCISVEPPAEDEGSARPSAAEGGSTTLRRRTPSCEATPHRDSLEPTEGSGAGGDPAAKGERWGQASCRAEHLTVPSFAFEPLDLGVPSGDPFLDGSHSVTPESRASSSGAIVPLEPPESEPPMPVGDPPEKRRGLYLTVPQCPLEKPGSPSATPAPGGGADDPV
# CYP2C19 inhib: human CYP2C19 inhibition | inhibition, % at 5 µM | CYP2C19 Supersomes, luciferin-H EGE luminescence, 30 min | AID 778 | P33261 | 21% of 96,000 active;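 active = CYP2C19 inhibition above a set limit at 5 µM in the primary screen, cut at about 50% in these data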;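 note: plate controls were negative control wells for no effect and 2.5 mM tranylcypromine positive control for full effect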
# CYP2C19 act: increases human CYP2C19 enzyme activity. recombinant CYP2C19, luciferin-H EGE luminescence; stronger effect = higher value; 0 = fully inhibited enzyme, 1 = untreated enzyme. activation factor at 5 µM. 96,000 tested, under 10 active. AID 1025;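 active = activation factor of at least 2 at 5 µM in the primary screen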;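 note: 0 = wells with 2.5 mM tranylcypromine and 1 = vehicle-only wells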
# Rev-RRE block: inhibitors of HIV-1 Rev-RRE RNA interaction. P05866. Rev peptide-RRE RNA binding, FRET. inhibition, % at 8 µM. 0.79% of 97,000 active. AID 704;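 active = inhibition above the screen-wide mean plus 3 SD, cut at about 35% in these data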;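 note: 0% = median DMSO wells and 100% = median Neomycin B control wells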
#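 Test system – labelled RRE RNA duplex and labelled Rev peptide · Signal – fluorescein-to-Cy5 FRET, 480 nm excitation · Evaluation – % inhibition of FRET ratio versus controls · Benchmarks – DMSO low control, neomycin B high control · Incubation – 5 min RNA-compound premix plus 15 min binding step, 25 °C · Medium – HEPES pH 7.5 salt buffer with EDTA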
# CYP2C9 inh: inhibitors of human CYP2C9 | P11712 | CYP2C9 Supersomes, luciferin-H conversion, luminescence | inhibition, % at 5 µM | 20% of 96,000 active;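 active = blocking of liver enzyme CYP2C9 beyond about 50% at 5 µM, limit read from the data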
# An asterisk follows results filed as active; · = no result given. Sampled rows, rich in hits. Any-hit rate of the full collection: about 27%.
SMILES,CYP2C9 activ,Cav32 inh,CYP2C19 inhib,CYP2C19 act,Rev-RRE block,CYP2C9 inh
CCCOc1ccc(C(CC(=O)O)NC(=O)c2cccs2)cc1 (stereo unspecified),0.7,-0.16,-11,1.1,6,26
CCn1c(O)c(C=NC2CCCC2)sc1=S,0.5,0.51,69*,0.3,7,51*
CCOC(=O)c1sc2ccccc2c1OC(=O)c1ccccc1,0.1,-1.5,85*,0.2,21,90*
CCOC(=O)C(C)Oc1ccsc1C(=O)OC (stereo unspecified),0.9,2.3,2,1,10,14
COc1ccc(Cn2c(/C=C/c3ccccc3)nc3ccccc32)cc1,0.1,-2.9,38,0.6,13,91*
O=C(CN(C(=O)Cn1nnc(-c2cccs2)n1)c1ccc2c(c1)OCCO2)NC1CCCCC1,0,-4.1*,60*,0.4,7,99*
COc1ccccc1NC(=O)CS(=O)(=O)c1cccc2nsnc12,2.5*,-0.14,40,0.6,-1,-154
N#CCCn1c(Cl)nc2ccccc21,1,0.83,4,1,4,-3
Cn1c(=O)[nH]c(=O)c2c1nc(Br)n2CC(O)COc1ccccc1 (stereo unspecified),0.9,0.24,-14,1.1,10,7
CC(C)(C)OC(=O)NCCc1nnc(SCc2ccccc2Cl)o1,0.2,-1.6,82*,0.2,0,77*
CCOC(=O)c1sc(NCCNc2nc(C)c(C(=O)OCC)s2)nc1C,0.8,0.32,0,1,·,21
O=C(c1ccc2c(c1)OCO2)N1CCN(c2ccccc2F)CC1,0.5,0.37,83*,0.2,-3,53*
COc1nc2c(C)cccc2cc1-c1noc(-c2ccco2)n1,0.8,-0.29,23,0.8,12,15
COc1ccc(-c2nc(-c3cccs3)c(-c3cccs3)[nH]2)cc1OC,0.2,-1.4,83*,0.2,12,81*
COC(=O)c1ccccc1S(=O)(=O)N(Cc1cc2cc3c(cc2[nH]c1=O)OCO3)C1CCCCC1,0.5,·,23,0.8,2,47
CN1CCN(C(=O)c2ccc3c(=O)n(Cc4ccc(Cl)cc4)c(=S)[nH]c3c2)CC1,0.8,-1.8,15,0.9,6,22
CC1=NN(C(=O)c2ccc(C)cc2)C(O)(C(F)(F)OC(F)(F)F)C1 (stereo unspecified),0.9,-0.11,20,0.8,3,13
O=C(O)/C=C/c1ccccc1Oc1ccccc1,1,0.33,-2,1,6,2
Cc1cc(C)nc(NS(=O)(=O)c2ccc(N3C(=O)C4CC=C(Cl)CC4C3=O)cc2)n1 (stereo unspecified),1,·,3,1,4,2
O=C(O)C[C@H]1c2ccc(C(F)(F)F)cc2S(=O)(=O)N1Cc1ccccc1,·,1.1,·,·,·,·
CCOC(=O)c1ccc(NC(=O)C(CC)CC)cc1,0.9,-0.64,55*,0.5,5,10
COc1ccc(CNC(=O)Nc2cccc3ccccc23)cc1,1.4,-0.27,89*,0.1,1,-36
Cc1cc(C)nc(Sc2ccc3nnc(C(F)(F)C(F)(F)C(F)(F)F)n3n2)n1,0.4,0.39,58*,0.4,10,63*
O=C(COc1ccccc1-c1ccccc1)N/N=C/c1cccc2ccccc12,0.9,-2.6,31,0.7,-1,12
COC(=O)c1ccc(C(=O)OC)c(NC(=O)COC(=O)C23CC4CC(CC(O)(C4)C2)C3)c1,0.4,1.5,13,0.9,10,58*
SMILES,CYP2C9 activ,Cav32 inh,CYP2C19 inhib,CYP2C19 act,Rev-RRE block,CYP2C9 inh
CC1=CCC2C(=O)N(c3ccc(C)cc3)C(=O)C2C1 (stereo unspecified),0.8,-0.31,64*,0.4,6,23
COc1ccc(OC)c(C(c2nnnn2CC2CCCO2)N2CCN(C)CC2)c1 (stereo unspecified),1.1,·,7,0.9,-4,-7
COC(=O)C1=C(C)N(Cc2ccco2)C(=O)C1,1,-0.049,27,0.7,2,-3
CC(Oc1ccc(Cl)cc1Cl)C(=O)NCCCN1CCOCC1 (stereo unspecified),1.1,0.89,58*,0.4,6,-10
O=C(NCc1cccnc1)c1c(F)c(F)c(F)c(F)c1F,0.5,1.9,81*,0.2,5,46
Cc1cnn(C(=S)NCCc2ccccc2)c1,0.7,-0.32,84*,0.2,6,29
CCOc1ccccc1N(CC(=O)Nc1ccccc1C(=O)O)S(C)(=O)=O,0,0.6,-2,1,1,97*
COc1ccc(Nc2cc(C)nc(N3CCOCC3)n2)cc1,1,1.2,11,0.9,-1,4
Cc1ccn2cc(CNS(=O)(=O)c3ccc(Cl)s3)nc2c1,0.8,0.73,30,0.7,6,23
COc1cc([C@@H]2[C@H]3CN(C)CC=C3C(C#N)=C(N)C2(C#N)C#N)cc2c1OCO2,0.7,1.2,8,0.9,·,27
CCOC(=O)C[n+]1c(C)sc2ccc(OC)cc21,0.7,-0.13,5,0.9,2,28
Cc1ccc(SCCNC(=S)Nc2cc(C)ccc2C)cc1,0.6,-4.1*,54*,0.5,-8,42
O=C(Nc1ccc(F)c(F)c1)c1cc(S(=O)(=O)N2CCN(c3ccccn3)CC2)ccc1F,0.7,-0.74,11,0.9,15,33
COc1ccc(C(=O)O)cc1NS(=O)(=O)c1cccc2nsnc12,1.1,0.037,-10,1.1,·,-7
Cc1cc(C)cc(OCC(=O)Nc2ccccc2N2CCCCC2)c1,0.6,-0.51,-1,1,9,39
c1ccc(-c2noc(CSc3nnnn3C3CCCCC3)n2)cc1,0.6,-5.7*,28,0.7,17,39
C/C=C1\COC(C(=O)NCCN2CCCC2)(C(F)(F)F)C=C1C=C1CCCCC1 (stereo unspecified),·,-2.6,·,·,·,·
O=c1c2ccccc2oc2cc(-c3ccc4[nH]ccc4c3)ccc12,·,0.0086,·,·,·,·
CCOC(=O)N1CCN(Cc2cccs2)CC1,0.9,0.45,90*,0.1,3,7
Cc1onc(-c2c(F)cccc2Cl)c1C(=O)N1C=CC(C(F)(F)Cl)=NCC1,0.7,0.033,58*,0.4,-3,29
O=C(Cc1sc(-c2ccccc2Cl)nc1-c1ccccc1)Nc1ccc(F)cc1,0.3,-0.75,39,0.6,16,73*
